Activity calls are given as the source filed them. No cut-off for these calls is given here.
Tests used:
Mus musculus [1] = assay: Increase in dopamine levels in alpha-syn A53T transgenic B6C3H mouse striatum at 10 to 20 mg/kg dosed once daily for 12 consecutive weeks by HPLC analysis; format: functional, organism-based
Method in brief: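 α-syn A53T transgenic B6;C3H mice, dosed from 4 months of age once daily for 12 weeks with agent (5–20 mg/kg) or L-DOPA 20 mg/kg in 0.5% CMC-Na. Striatum sonicated in 0.6 N perchloric acid, phosphate/citrate/EDTA solution added, centrifuged; dopamine by HPLC, n = 8.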

[2] = target: Proto-oncogene tyrosine-protein kinase Src (Rattus norvegicus) (UniProt Q9WUD9); assay: Inhibition of Src in Sprague-Dawley rat primary microglia cells assessed as suppression of LPS-stimulated PTEN phosphorylation at Tyr-240 residue at 10 uM preincubated for 1 hr followed by LPS challenge measured after 3 hrs by Western blot analysis
Proto-oncogene tyrosine-protein kinase Src (Rattus norvegicus), sequence (Q9WUD9 2-536 limits assumed): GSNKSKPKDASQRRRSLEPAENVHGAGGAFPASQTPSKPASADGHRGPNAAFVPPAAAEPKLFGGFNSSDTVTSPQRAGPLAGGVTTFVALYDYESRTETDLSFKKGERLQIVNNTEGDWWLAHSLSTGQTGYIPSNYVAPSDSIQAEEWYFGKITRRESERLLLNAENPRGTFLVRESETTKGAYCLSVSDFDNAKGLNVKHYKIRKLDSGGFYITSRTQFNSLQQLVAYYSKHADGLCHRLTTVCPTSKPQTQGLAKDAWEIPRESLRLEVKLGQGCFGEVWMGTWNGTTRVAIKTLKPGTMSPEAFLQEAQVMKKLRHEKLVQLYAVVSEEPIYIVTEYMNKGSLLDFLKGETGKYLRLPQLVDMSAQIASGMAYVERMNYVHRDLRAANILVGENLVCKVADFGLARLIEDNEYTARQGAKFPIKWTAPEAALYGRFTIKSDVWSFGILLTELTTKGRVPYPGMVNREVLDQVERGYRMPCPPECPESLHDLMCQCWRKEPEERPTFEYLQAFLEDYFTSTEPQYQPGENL
Method in brief: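 Primary microglia from 1-day-old Sprague-Dawley rat brains, grown to confluence 12–14 days, shaken off astroglia (>98% pure). Agent at 10 µM added 1 h before LPS 100 ng/mL. Phosphorylated Src, Akt and PTEN measured 3 h later by Western blot, n = 4.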

Mus musculus [3] = assay: Antineuro-inflammatrory activity in alpha-syn A53T transgenic B6C3H mouse assessed as decrease in IL-1beta level in midbrain at 10 to 20 mg/kg dosed once daily for 12 consecutive weeks by ELISA; format: functional, organism-based
Method in brief: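 Male B6;C3H mice expressing mutant α-syn (A53T), from 4 months old, given agent (5, 10, 20 mg/kg) or L-DOPA 20 mg/kg in 0.5% CMC-Na once daily for 12 weeks. Wild-type controls received vehicle. Midbrain homogenised in non-denaturing lysis buffer with protease inhibitor; IL-1β or TNF-α measured by ELISA, n = 6, mean ± SD.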

Mus musculus [4] = assay: Effect on GSK3beta protein expression level in midbrain of MPTP/probenecid-induced chronic C57/BL mouse Parkinson's disease model at 5 to 20 mg/kg dosed once daily for 7 weeks post 10 doses of MPTP/probenecid for 5 weeks by iTRAQ-labelled 2D-LC/MS/MS analysis; format: functional, organism-based
Mus musculus [5] = assay: Neuroprotective activity in MPTP-induced subacute C57/BL mouse Parkinson's disease model assessed as improvement in motor behavior at 5 to 20 mg/kg […] dosed 30 mins prior to each MPTP injection for 5 days and administered continously for 7 days post last MPTP dose by pole test; format: functional, organism-based
Method in brief: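 Sub-acute MPTP model (30 mg/kg i.p. × 5 days) in male C57/BL mice. Agent (5–20 mg/kg) or L-DOPA 20 mg/kg given 30 min before each injection and for 7 days after. Rotarod at 14 rpm, up to 120 s, fall latency over three trials 1 h apart. Pole test: 50 cm pole, descent scored 1–5, two trials 1 h apart, pre-trained. n = 15.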

Mus musculus [6] = assay: Nephrotoxicity in ICR mouse at 250 to 1000 mg/kg administered through oral gavage for 14 consecutive days; format: toxicity, organism-based; details: in vivo
Method in brief: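 Mice dosed by oral gavage at 250, 500 and 1000 mg/kg for 14 consecutive days. General condition monitored throughout; liver and kidney clinical chemistry assessed.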

Mus musculus [7] = assay: Neuroprotective activity in alpha-syn A53T transgenic B6C3H mouse assessed as reversal of decline of TH-positive neuron levels in substantia nigra at 10 to 20 mg/kg dosed once daily for 12 consecutive weeks by 3,3'-diaminobenzidine staining based light microscopic analysis; format: functional, organism-based
Method in brief: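 Transgenic male B6;C3H A53T α-syn mice, starting at 4 months, were given drug once daily for 12 weeks in 0.5% CMC-Na. Fixed brains were sectioned at 40 µm on a freezing microtome. Substantia nigra coronal sections were immunostained for TH, visualized with DAB and peroxide, and positive neurons counted by light microscopy under blinding.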

[8] = target: Proto-oncogene tyrosine-protein kinase Src (Rattus norvegicus) (UniProt Q9WUD9); assay: Inhibition of Src in Sprague-Dawley rat primary mixed mesecephalic neuron/glial cells assessed as suppression of LPS-induced microglia activation by measuring Iba-1 expression at 10 uM preincubated for 1 hr followed by LPS challenge measured after 24 hrs
Mus musculus [9] = assay: Increase in dopamine level in striatum of MPTP-induced subacute C57/BL mouse Parkinson's disease model at 10 to 20 mg/kg […] dosed 30 mins prior to each MPTP injection for 5 days and administered continously for 7 days post last MPTP dose by HPLC analysis; format: functional, organism-based
Method in brief: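 Sub-acute model: male C57/BL mice given MPTP·HCl 30 mg/kg i.p. for 5 days. Agent (5–20 mg/kg) or L-DOPA 20 mg/kg in 0.5% CMC-Na dosed 30 min before each injection, then for 7 more days. Striatum sonicated in 0.6 N perchloric acid, centrifuged, phosphate/citrate/EDTA solution added, recentrifuged; dopamine by HPLC, n = 8.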

Mus musculus [10] = assay: Antineuro-inflammatrory activity in MPTP/probenecid-induced chronic C57/BL mouse Parkinson's disease model assessed as decrease in TNF-alpha level in midbrain at 10 to 20 mg/kg dosed once daily for 7 weeks post 10 doses of MPTP/probenecid for 5 weeks measured after last MPTP/probenecid dose by ELISA; format: functional, organism-based
Method in brief: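 Male C57/BL mice (22–25 g) received 10 doses of MPTP hydrochloride (25 mg/kg in saline, s.c.) plus probenecid (250 mg/kg in DMSO, i.p.) over 5 weeks. Only mice failing the rotarod afterwards were randomised to agent (5, 10, 20 mg/kg) or L-DOPA 20 mg/kg in 0.5% CMC-Na, once daily for 7 weeks. Midbrain lysate in non-denaturing buffer with protease inhibitor; IL-1β or TNF-α by ELISA, n = 6.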

Mus musculus [11] = assay: In vivo inhibition of Src in MPTP/probenecid-induced chronic C57/BL mouse Parkinson's disease model assessed as effect on NOS1 expression level in midbrain at 5 to 20 mg/kg dosed once daily for 7 weeks post 10 doses of MPTP/probenecid for 5 weeks by iTRAQ-labelled 2D-LC/MS/MS analysis; format: functional, organism-based
Mus musculus [12] = assay: Neuroprotective activity in MPTP/probenecid-induced chronic C57/BL mouse Parkinson's disease model assessed as improvement in motor behavior at 5 to 20 mg/kg dosed once daily for 7 weeks post 10 doses of MPTP/probenecid for 5 weeks measured after last MPTP/probenecid dose by pole test; format: functional, organism-based
Method in brief: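 Chronic MPTP/probenecid model (10 doses over 5 weeks), then agent (5–20 mg/kg) or L-DOPA 20 mg/kg daily for 7 weeks. Rotarod at 14 rpm, up to 120 s, fall latency from three trials 1 h apart. Pole test: gauze-wrapped 50 cm pole, descent scored 1–5, two trials 1 h apart after pre-training. n = 15.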

Question: For `COc1cc(OC)c(CN[C@@H](CO)C(=O)O)c(OC)c1`, which Activity (Mus musculus [1]) is on record?
Answer: Active

Question: What about the inhibition [2] of the same compound?
Answer: Active

Question: What about the Activity (Mus musculus [3]) of the same compound?
Answer: Active

Question: And the Activity (Mus musculus [4])?
Answer: Active

Question: What about the Activity (Mus musculus [5]) of the same compound?
Answer: Active

Question: What about the Activity (Mus musculus [6]) of the same compound?
Answer: Non-Toxic

Question: And the Activity (Mus musculus [7])?
Answer: Active

Question: What about the inhibition [8] of the same compound?
Answer: Active

Question: And the Activity (Mus musculus [9])?
Answer: Active

Question: What about the Activity (Mus musculus [10]) of the same compound?
Answer: Active

Question: And the inhibition (Mus musculus [11])?
Answer: Active

Question: And the Activity (Mus musculus [12])?
Answer: Active
